Test results as given in the RNAGym collection of RNA variant scans (doi:10.1126/science.aae0568).
This sample holds only a part of the variants without activity.

B1: tRNA (parent)
chain: GUUCCGUUGGCGUAAUGGUAACGCGUCUCCCUCCUAAGGAGAAGACUGCGGGUUCGAGUCCCGUACGGAACG

Variants of: B1
Assay: yeast fitness relative to wild type (ratio to wild type); higher = fitter; tRNA-Arg(CCU), competitive growth, 37 C, YPD
Procedure, shortened: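 Variants of the tRNA-Arg(CCU) gene were chemically synthesised with a 3% per-site mutation rate across 69 sites and placed at the native genomic locus in Saccharomyces cerevisiae. Six parallel replicates of the pooled strains were competed in YPD at 37°C for 24 hours, and gene amplicons from the start and end populations were read by 100-nucleotide paired-end sequencing. Darwinian fitness relative to wild type was derived from changes in genotype frequencies. Genotypes required ≥ 100 starting reads, and estimates < 0.5 were set to 0.5.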

Variant | yeast fitness
C29U G58C G68A | ≤ 0.5
A37G A42C A65U A69C | ≤ 0.5
U19G A20U C27A | 0.587
C5U U53G C62A | ≤ 0.5
C5A U26A G51C C61G | ≤ 0.5
G6C U16G A20C G25A A43U G50A C55U | ≤ 0.5
A15C A40G U53C | ≤ 0.5
C4G U8G A42C C55U | ≤ 0.5
G6U G63C | 0.615
C5A A15G C33A C61U G67A | ≤ 0.5
G10C C11G | 0.682
G6A G38A U47A C60G | ≤ 0.5
C5A U32G C55U | ≤ 0.5
U26A U47A C61A | ≤ 0.5
U19G A57G C66U | ≤ 0.5
U7G G9A A20U C31G C34U G67U | ≤ 0.5
C31U A42C U54A | ≤ 0.5
C29G A42C G51A A70U | ≤ 0.5
G10C C27G A42C C49A A69C | ≤ 0.5
C11A A42G C49U A65C | ≤ 0.5
C27G G50C | ≤ 0.5

Variant | yeast fitness
A65U G68A | 0.729
C5A U35C G44A G48C C55G A70C | ≤ 0.5
G25A G52U | 0.627
U19A C22G A70U | 0.509
C29G U35A A36C C62A | ≤ 0.5
C33A A37C | ≤ 0.5
U35G C62G | 0.597
C24U A37G | 0.708
G12A A40G C46A | 0.752
G18C G58C | 0.635
G56C C62G | 0.559
C49U C55A | 0.557
A21C C30A C62U A70U | ≤ 0.5
U3G A65U | 0.855
C4A U16C G17A G56A C61U | ≤ 0.5
C4G G9A G12C C29A G50C | ≤ 0.5
G6A C11G A21G C27G C29U U35G G56C G63A U64C G67C | ≤ 0.5
A57G C61A | 0.688
C11G G44C C66A | 0.614
U35C A42U | 0.819
U8A G38A A40C C49U U54C C60G | ≤ 0.5

Variant | yeast fitness
U2G A36G A69U | 0.56
U19A C27U A43U C55U | ≤ 0.5
C4U G48A U54G | ≤ 0.5
G25A C30A G67U | 0.776
U8A G48A | 0.666
U47C A65G G68C | 0.546
U3A A36U C55A C62U | ≤ 0.5
U28A C34G | 0.707
U2G C34G | 0.655
C4U C27A | 0.737
G10A C30U G50A | 0.529
A36U A69U | 0.623
G9A A36C A40C A45C | ≤ 0.5
G38C U54A A65C | 0.567
A14G A20C C30U C66U | ≤ 0.5
U16C C22A A40G C60A | ≤ 0.5
C24U A37C G50C | 0.547
C62A A69G A70G | 0.614
U8A C27G G39A C46U G67A | ≤ 0.5
C4G U8C C22G A42C C49U A57C | 0.676
A20U A43C U54C | ≤ 0.5

Variant | yeast fitness
G6A G17C G18C A45G G58C C66U | ≤ 0.5
A14G G18A | 0.63
C11A U16C G18C A36G G56C | ≤ 0.5
C4G U16G G48A A57G A69U | ≤ 0.5
G56C C61A G63U | 0.539
G12A C22G C24A G38A | ≤ 0.5
G9A A36U G39A G52C | ≤ 0.5
C11U A57U | 0.677
A21U G67C A69U | ≤ 0.5
C30A C61A A65C | 0.578
A15U A20G C27U G48C A70U | ≤ 0.5
C61U A69G A70C | 0.923
C49G G52C | 0.664
C29A A37U A65U | ≤ 0.5
C5A C22U | 0.79
U7C G48A U54A C55G A65U | ≤ 0.5
C11A A15G A40G | 0.824
C31U U54C | 0.82
U28G C46G C49U C61A | ≤ 0.5
G6A U8C G10C | ≤ 0.5
